Molecular target: T1, purified mLYPLAL1 (Mus musculus, UniProt Q3UFF7)
T1 sequence (Q3UFF7 1-239): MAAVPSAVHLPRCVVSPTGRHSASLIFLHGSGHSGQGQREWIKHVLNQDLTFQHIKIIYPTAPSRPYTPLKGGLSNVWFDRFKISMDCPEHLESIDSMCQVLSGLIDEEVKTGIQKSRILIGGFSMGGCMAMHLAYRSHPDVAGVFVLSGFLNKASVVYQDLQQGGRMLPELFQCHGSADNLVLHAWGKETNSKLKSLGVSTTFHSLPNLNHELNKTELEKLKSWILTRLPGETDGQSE
Experiment: NanoDSF thermal stability assay
Format: binding
Conditions: recombinant mLYPLAL1
In short: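 Purified mouse LYPLAL1 (2.3 μM final) in PBS pH 7.4 with varying test compound concentrations (2% DMSO final) in capillaries. Intrinsic-fluorescence nanoDSF over a 20–95°C ramp at 1°C/min. Kd estimated by isothermal analysis of the unfolding data.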

Q: How did the “effect on thermal stability of mLYPLAL1” value turn out when `COc1ccc(S(=O)(=O)n2nc(NCc3ccc(Cl)cc3)nc2N)cc1` [Compound 80, 3-(4-chlorobenzyl)amino-1-((4-methoxyphenyl)sulfonyl)-5-amino-1H-1,2,4-triazole] was run?
A: not seen

Reference: paper PMC7442688 (Nature chemical biology, 2020)
